According to ChEMBL document CHEMBL1681706, “Design and synthesis of novel CCR2 antagonists: investigation of non-aryl/heteroaryl binding motifs” (Bioorg Med Chem Lett, 2011):

Legend:
[1] = Apparent permeability from basolateral to apical side of MDCK cells; type: ADME, cell-based, Canis lupus familiaris; details: dog
[2] = Apparent permeability from apical to basolateral side of MDCK cells; type: ADME, cell-based, Canis lupus familiaris; details: dog
[3] = Efflux ratio of permeability from basolateral to apical over apical to basolateral side of MDCK cells; type: ADME, cell-based, Canis lupus familiaris; details: dog
[4] = target: hERG (KCNH2) (Homo sapiens, UniProt Q12809); assay: Displacement of dofetilide from human ERG at 10 uM; details: probe dofetilide
Chain of hERG (KCNH2) (Q12809 whole entry): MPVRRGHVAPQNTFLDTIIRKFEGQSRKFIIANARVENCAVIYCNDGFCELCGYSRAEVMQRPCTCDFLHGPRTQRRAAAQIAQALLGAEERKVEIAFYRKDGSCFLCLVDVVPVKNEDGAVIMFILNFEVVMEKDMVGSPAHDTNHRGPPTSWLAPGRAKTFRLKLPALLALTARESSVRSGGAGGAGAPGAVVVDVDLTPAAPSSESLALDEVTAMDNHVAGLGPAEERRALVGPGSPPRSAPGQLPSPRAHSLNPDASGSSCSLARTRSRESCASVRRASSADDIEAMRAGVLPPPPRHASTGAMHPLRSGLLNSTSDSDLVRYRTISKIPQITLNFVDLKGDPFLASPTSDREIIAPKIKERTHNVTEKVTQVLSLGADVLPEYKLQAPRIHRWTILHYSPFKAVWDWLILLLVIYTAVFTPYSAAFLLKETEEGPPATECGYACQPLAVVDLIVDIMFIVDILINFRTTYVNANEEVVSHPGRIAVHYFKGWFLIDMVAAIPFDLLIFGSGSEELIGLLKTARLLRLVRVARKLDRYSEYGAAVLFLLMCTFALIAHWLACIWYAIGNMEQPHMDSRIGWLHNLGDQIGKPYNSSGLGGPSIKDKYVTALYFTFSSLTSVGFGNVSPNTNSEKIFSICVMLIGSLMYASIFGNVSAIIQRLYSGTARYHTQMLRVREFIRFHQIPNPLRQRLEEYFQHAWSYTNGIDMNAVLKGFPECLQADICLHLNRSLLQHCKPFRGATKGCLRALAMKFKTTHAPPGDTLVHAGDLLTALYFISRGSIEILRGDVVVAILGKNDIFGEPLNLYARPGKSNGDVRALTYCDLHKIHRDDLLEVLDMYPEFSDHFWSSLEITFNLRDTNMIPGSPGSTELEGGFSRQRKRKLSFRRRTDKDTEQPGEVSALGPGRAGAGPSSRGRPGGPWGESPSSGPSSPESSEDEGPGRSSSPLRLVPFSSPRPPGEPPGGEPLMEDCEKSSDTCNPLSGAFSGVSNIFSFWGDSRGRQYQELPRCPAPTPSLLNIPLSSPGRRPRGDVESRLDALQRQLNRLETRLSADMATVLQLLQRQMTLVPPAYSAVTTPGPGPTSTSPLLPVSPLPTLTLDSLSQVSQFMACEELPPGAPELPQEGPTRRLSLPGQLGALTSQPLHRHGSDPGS
How it was run: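 hERG dofetilide assay, read out as percent inhibition at a single concentration of test compound.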

[5] = target: T1, C-C chemokine receptor type 2 (Homo sapiens, UniProt P41597); assay: Displacement of [125I]MCP1 from human CCR2 preincubated 30 mins by human whole cell binding assay
How it was run: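 Whole cell binding to human CCR2, with a 30 min preincubation with compound.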
Target sequence in this assay (P41597 whole entry): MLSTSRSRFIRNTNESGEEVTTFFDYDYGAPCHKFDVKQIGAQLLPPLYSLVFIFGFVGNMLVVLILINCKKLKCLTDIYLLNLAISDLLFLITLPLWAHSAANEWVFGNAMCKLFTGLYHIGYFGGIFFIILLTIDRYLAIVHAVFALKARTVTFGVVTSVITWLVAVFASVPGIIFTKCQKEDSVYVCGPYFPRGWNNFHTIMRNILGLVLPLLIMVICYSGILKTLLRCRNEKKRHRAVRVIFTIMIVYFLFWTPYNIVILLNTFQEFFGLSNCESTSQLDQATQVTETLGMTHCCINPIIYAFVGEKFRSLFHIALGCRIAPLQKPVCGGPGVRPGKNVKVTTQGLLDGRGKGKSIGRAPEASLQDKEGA

[6] = Half life in human liver microsomes at 1 uM; type: ADME, Microsome
How it was run: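 Human liver microsome stability test, read out as half-life (t1/2, min) after a single low dose of compound.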

[7] = target: T1, C-C chemokine receptor type 2; assay: Displacement of [125I]MCP1 from human CCR2 preincubated 1 hrs by human whole cell binding assay
How it was run: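 Human CCR2 whole cell binding, with compound preincubated for 1 h before the binding read-out.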
Target sequence in this assay (P41597 whole entry): as above

[8] = target: T1, C-C chemokine receptor type 2; assay: Displacement of [125I]MCP1 from human CCR2 at 0.30 uM preincubated 30 mins by human whole cell binding assay
Target sequence in this assay (P41597 whole entry, looked up): as the sequence (P41597 whole entry) above

[9] = target: T1, C-C chemokine receptor type 2; assay: Displacement of [125I]MCP1 from human CCR2 at 0.30 uM preincubated 1 hr by human whole cell binding assay
Target sequence in this assay (P41597 whole entry, looked up): as the sequence (P41597 whole entry) above

[10] = target: T1, C-C chemokine receptor type 2; assay: Displacement of [125I]MCP1 from human CCR2 at 0.30 uM by human whole cell binding assay
Target sequence in this assay (P41597 whole entry, looked up): as the sequence (P41597 whole entry) above

## CC(CC(=O)N1C[C@@H]2C[C@H]1CN2C(=O)[C@@]1(C(C)C)CC[C@@H](NC2CCOCC2F)C1)C(F)(F)F (stereo partly specified)
[1]
  Papp B→A: 10.2 ×10⁻⁶ cm/s
[2]
  Papp A→B: 11.8 ×10⁻⁶ cm/s
[3]
  efflux ratio: 0.8
[4]
  inhibition at 10 µM: 0%
[5]
  IC50: 12.8 nM
[6]
  half-life at 1 µM: > 2 h

## CO[C@@H]1COCC[C@@H]1N[C@@H]1CC[C@@](C(=O)N2C[C@@H]3C[C@H]2CN3C(=O)OC(C)(C)C)(C(C)C)C1
[7]
  IC50: 2.9 nM
[4]
  inhibition at 10 µM: 0%
[6]
  half-life at 1 µM: > 2 h

## CC(C)COC(=O)N1C[C@@H]2C[C@H]1CN2C(=O)[C@@]1(C(C)C)CC[C@@H](NC2CCOCC2F)C1 (stereo partly specified)
[4]
  inhibition at 10 µM: 0%
[5]
  IC50: 4.3 nM
[6]
  half-life at 1 µM: 0.467 h

## CC(OC(=O)N1C[C@@H]2C[C@H]1CN2C(=O)[C@@]1(C(C)C)CC[C@@H](NC2CCOCC2F)C1)C(F)(F)F (stereo partly specified)
[4]
  inhibition at 10 µM: 3%
[5]
  IC50: 3.2 nM
[6]
  half-life at 1 µM: 0.433 h

## CC(C)[C@]1(C(=O)N2C[C@@H]3C[C@H]2CN3C(=O)C(C)(C)C)CC[C@@H](NC2CCOCC2)C1
[8]
  Activity: 23%
[4]
  inhibition at 10 µM: 2%
[6]
  half-life at 1 µM: > 2 h

## CO[C@@H]1COCC[C@@H]1N[C@@H]1CC[C@@](C(=O)N2C[C@@H]3C[C@H]2CN3C(=O)C(C)(C)C)(C(C)C)C1
[4]
  inhibition at 10 µM: 6%
[6]
  half-life at 1 µM: > 2 h
[9]
  Activity: 40%

## CC(C)[C@]1(C(=O)N2C[C@@H]3C[C@H]2CN3C(=O)CCC(F)(F)F)CC[C@@H](NC2CCOCC2F)C1 (stereo partly specified)
[1]
  Papp B→A: 5.3 ×10⁻⁶ cm/s
[2]
  Papp A→B: 8.35 ×10⁻⁶ cm/s
[3]
  efflux ratio: 0.6
[4]
  inhibition at 10 µM: 5%
[5]
  IC50: 17.3 nM
[6]
  half-life at 1 µM: > 2 h

## CC(C)[C@]1(C(=O)N2C[C@@H]3C[C@H]2CN3C(=O)CC2CCCC2)CC[C@@H](NC2CCOCC2F)C1 (stereo partly specified)
[4]
  inhibition at 10 µM: 3%
[5]
  IC50: 14.7 nM
[6]
  half-life at 1 µM: 0.8 h

## CC(OC(=O)N1C[C@@H]2C[C@H]1CN2C(=O)[C@@]1(C(C)C)CC[C@@H](NC2CCOCC2)C1)C(F)(F)F (stereo partly specified)
[4]
  inhibition at 10 µM: 2%
[5]
  IC50: 3.5 nM
[6]
  half-life at 1 µM: 1.3 h

## CC(C)[C@]1(C(=O)N2C[C@@H]3C[C@H]2CN3C(=O)C2CCCC2)CC[C@@H](NC2CCOCC2)C1
[7]
  IC50: 12.2 nM
[4]
  inhibition at 10 µM: 2%
[6]
  half-life at 1 µM: > 2 h

## CC(=O)N1C[C@@H]2C[C@H]1CN2C(=O)[C@@]1(C(C)C)CC[C@@H](NC2CCOCC2)C1
[8]
  Activity: 1%
[4]
  inhibition at 10 µM: 0%
[6]
  half-life at 1 µM: > 2 h

## CCC(=O)N1C[C@@H]2C[C@H]1CN2C(=O)[C@@]1(C(C)C)CC[C@@H](NC2CCOCC2)C1
[8]
  Activity: 28%
[4]
  inhibition at 10 µM: 6%
[6]
  half-life at 1 µM: > 2 h

## CO[C@@H]1COCC[C@@H]1N[C@@H]1CC[C@@](C(=O)N2C[C@@H]3C[C@H]2CN3C(=O)C2CCCC2)(C(C)C)C1
[7]
  IC50: 8.5 nM
[4]
  inhibition at 10 µM: 6.7%
[5]
  IC50: 11.1 nM
[6]
  half-life at 1 µM: > 2 h

## CC(C)[C@]1(C(=O)N2C[C@@H]3C[C@H]2CN3C(=O)c2ccccc2)CC[C@@H](NC2CCOCC2F)C1 (stereo partly specified)
[4]
  inhibition at 10 µM: 0%
[5]
  IC50: 17.5 nM

## CC(C)[C@]1(C(=O)N2C[C@@H]3C[C@H]2CN3C(=O)CC(C)(C)C)CC[C@@H](NC2CCOCC2F)C1 (stereo partly specified)
[4]
  inhibition at 10 µM: 0%
[5]
  IC50: 39.5 nM
[6]
  half-life at 1 µM: 1.27 h

## CC(C)[C@]1(C(=O)N2C[C@@H]3C[C@H]2CN3C(=O)OC2CCCC2)CC[C@@H](NC2CCOCC2F)C1 (stereo partly specified)
[4]
  inhibition at 10 µM: 0%
[5]
  IC50: 3.1 nM
[6]
  half-life at 1 µM: 0.283 h

## CC(C)[C@]1(C(=O)N2C[C@@H]3C[C@H]2CN3C(=O)OC(C)(C)C)CC[C@@H](NC2CCOCC2)C1
[7]
  IC50: 5 nM
[4]
  inhibition at 10 µM: 4.8%
[6]
  half-life at 1 µM: > 2 h

## CC(C)C(=O)N1C[C@@H]2C[C@H]1CN2C(=O)[C@@]1(C(C)C)CC[C@@H](NC2CCOCC2)C1
[8]
  Activity: 40%
[4]
  inhibition at 10 µM: 3.7%
[6]
  half-life at 1 µM: > 2 h

## CO[C@@H]1COCC[C@@H]1N[C@@H]1CC[C@@](C(=O)N2CCN(C(=O)OC(C)(C)C)CC2)(C(C)C)C1
[7]
  IC50: 251 nM

## CC(C)[C@]1(C(=O)N2C[C@@H]3C[C@H]2CN3C(=O)C2CC2)CC[C@@H](NC2CCOCC2)C1
[4]
  inhibition at 10 µM: 2.3%
[5]
  IC50: 130 nM
[6]
  half-life at 1 µM: > 2 h

## CC(C)[C@]1(C(=O)N2C[C@@H]3C[C@H]2CN3C(=O)C2CCCCC2)CC[C@@H](NC2CCOCC2)C1
[4]
  inhibition at 10 µM: 4%
[5]
  IC50: 11.6 nM
[6]
  half-life at 1 µM: 1.55 h

## CC(C)[C@]1(C(=O)N2C[C@@H]3C[C@H]2CN3C(=O)C2CCCC2)CC[C@@H](NC2CCOCC2F)C1 (stereo partly specified)
[4]
  inhibition at 10 µM: 3%
[5]
  IC50: 13.9 nM
[6]
  half-life at 1 µM: > 2 h

## CC(C)[C@]1(C(=O)N2C[C@@H]3C[C@H]2CN3C(=O)OC(C)(C)C)CC[C@@H](NC2CCOCC2F)C1 (stereo partly specified)
[7]
  IC50: 4.2 nM
[4]
  inhibition at 10 µM: 6%
[6]
  half-life at 1 µM: 0.62 h

## CC(C)[C@]1(C(=O)N2C[C@@H]3C[C@H]2CN3C(=O)C2CCC2)CC[C@@H](NC2CCOCC2)C1
[7]
  IC50: 32 nM
[4]
  inhibition at 10 µM: 6%
[6]
  half-life at 1 µM: > 2 h

## CO[C@@H]1COCC[C@@H]1N[C@@H]1CC[C@@](C(=O)N2C[C@@H]3C[C@H]2CN3C(=O)c2ccccc2)(C(C)C)C1
[7]
  IC50: 6.5 nM
[4]
  inhibition at 10 µM: 7.8%
[5]
  IC50: 12 nM
[6]
  half-life at 1 µM: 1.57 h

## CC(CC(=O)N1C[C@@H]2C[C@H]1CN2C(=O)[C@@]1(C(C)C)CC[C@@H](NC2CCOCC2)C1)C(F)(F)F (stereo partly specified)
[4]
  inhibition at 10 µM: 5%
[5]
  IC50: 13 nM
[6]
  half-life at 1 µM: > 2 h

## CC(C)[C@]1(C(=O)N2C[C@@H]3C[C@H]2CN3C(=O)CCC(F)(F)F)CC[C@@H](NC2CCOCC2)C1
[4]
  inhibition at 10 µM: 1%
[5]
  IC50: 14.6 nM
[6]
  half-life at 1 µM: > 2 h

## CC(C)[C@]1(C(=O)N2C[C@@H]3C[C@H]2CN3C(=O)NC(C)(C)C)CC[C@@H](NC2CCOCC2F)C1 (stereo partly specified)
[4]
  inhibition at 10 µM: 0%
[5]
  IC50: 28 nM
[6]
  half-life at 1 µM: 1.77 h

## CO[C@@H]1COCC[C@@H]1N[C@@H]1CC[C@@](C(=O)N2C[C@@H]3C[C@H]2CN3C(=O)CC(C)(C)C)(C(C)C)C1
[7]
  IC50: 17 nM
[4]
  inhibition at 10 µM: 0%
[5]
  IC50: 24.2 nM
[6]
  half-life at 1 µM: > 2 h

## CC(C)[C@]1(C(=O)N2C[C@@H]3C[C@H]2CN3C(=O)N2CCCCC2)CC[C@@H](NC2CCOCC2F)C1 (stereo partly specified)
[4]
  inhibition at 10 µM: 0%
[5]
  IC50: 75.9 nM

## CC(C)[C@]1(C(=O)N2C[C@@H]3C[C@H]2CN3C(=O)C2CCC2)CC[C@@H](NC2CCOCC2F)C1 (stereo partly specified)
[4]
  inhibition at 10 µM: 17%
[5]
  IC50: 38.4 nM
[6]
  half-life at 1 µM: 0.35 h

## CC(C)[C@]1(C(=O)N2C[C@@H]3C[C@H]2CN3C(=O)C2CCCCC2)CC[C@@H](NC2CCOCC2F)C1 (stereo partly specified)
[4]
  inhibition at 10 µM: 0%
[5]
  IC50: 15.2 nM
[6]
  half-life at 1 µM: 0.917 h

## CC(C)[C@]1(C(=O)N2CCN(C(=O)OC(C)(C)C)CC2)CC[C@@H](NC2CCOCC2)C1
[10]
  Activity: 24%

## CC(C)[C@]1(C(=O)N2C[C@@H]3C[C@H]2CN3C(=O)C2CCOCC2)CC[C@@H](NC2CCOCC2)C1
[8]
  Activity: 46%
[4]
  inhibition at 10 µM: 0%
[6]
  half-life at 1 µM: > 2 h

## CC(C)[C@]1(C(=O)N2C[C@@H]3C[C@H]2CN3C(=O)CC(C)(C)C)CC[C@@H](NC2CCOCC2)C1
[7]
  IC50: 36.9 nM
[4]
  inhibition at 10 µM: 5.7%
[6]
  half-life at 1 µM: > 2 h

## CO[C@@H]1COCC[C@@H]1N[C@@H]1CC[C@@](C(=O)N2C[C@@H]3C[C@H]2CN3C(=O)C2CCC2)(C(C)C)C1
[7]
  IC50: 11.7 nM
[4]
  inhibition at 10 µM: 4%
[6]
  half-life at 1 µM: > 2 h
